Hit rate of the full screen: of about 300,000 compounds, about 120 (0.04%) were called active.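 Rule for the calls: active = more than half of replicate wells score below -50%, meaning over 50% inhibition versus plate controls; inconclusive = some replicates but at most half score below -50%; inactive = no replicate scores below -50%.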 The full list was thinned out, with actives kept by preference.
biological target: Glycogen synthase kinase-3 beta (Homo sapiens) (UniProt P49841); test: human GSK3beta kinase inhibitors, primary screen, biochemical, cell-free homogeneous, HTS (AID 2097); conditions: GST-GSK3beta kinase, ADP-Glo luminescence, 60 min; at 10 µM; stronger effect = lower value;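 note: 0% = median DMSO wells and -100% = median GW8510 positive control wells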
Sequence (P49841 whole entry, looked up, the tested form may be a part): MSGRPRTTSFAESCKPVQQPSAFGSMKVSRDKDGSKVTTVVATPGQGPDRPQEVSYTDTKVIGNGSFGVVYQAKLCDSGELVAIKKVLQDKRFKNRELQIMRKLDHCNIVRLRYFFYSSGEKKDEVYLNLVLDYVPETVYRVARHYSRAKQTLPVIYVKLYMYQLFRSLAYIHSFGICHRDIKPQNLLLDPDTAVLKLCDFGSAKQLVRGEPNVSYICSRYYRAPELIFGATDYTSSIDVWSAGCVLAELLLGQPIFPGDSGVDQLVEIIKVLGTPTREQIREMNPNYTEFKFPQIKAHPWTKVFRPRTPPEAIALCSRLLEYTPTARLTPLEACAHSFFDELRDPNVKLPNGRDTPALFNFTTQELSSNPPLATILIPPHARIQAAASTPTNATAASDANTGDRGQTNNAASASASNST
Outline: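 Assay system: GST-fused GSK3beta enzyme, cell-free / Medium: Tris pH 7.5 buffer with MgCl2, DTT, BSA, heparin / Also added: peptide substrate plus 25 µM ATP (final) / Compound: 10 µM single point / Timing: kinase reaction with compound 60 min at room temperature / Detection: ADP-Glo luminescence / Benchmarks: DMSO neutral wells and GW8510 at 20 µM as positive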

Activity score (negative = inhibition), inactive:
CCN(CC(=O)Nc1ccccc1C(F)(F)F)C(=O)CSCc1c(C)noc1C -1.14%, CCc1noc(C)c1C(=O)N1CCCSC1=Nc1ccccc1OC 3.72%, COc1ccc2ccccc2c1CNCc1ccccn1 -4.15%, COc1ccccc1N1CCC(N2CCN(CC(C)(C)C)C(CCO)C2)CC1 (stereo not drawn) -1.04%, Cc1ccc(C(=O)Nc2nc3ccc(Cl)cc3s2)o1 -1.18%, NNC(=O)c1nnn(-c2nonc2N)c1CN1CCCC1 2.11%, CCOc1ccccc1C(=O)NC1CC2CCCC(C1)N2Cc1ccccc1 (stereo not drawn) 1.55%, COCCn1c(SCC(=O)Nc2ccccc2F)nc2c(c1=O)SCC2 0.573%, Oc1c(Cl)cc(Cl)cc1/C=N/c1ncn[nH]1 0.992%, OCCCNc1nc(-c2ccccc2)c2cc(Cl)ccc2n1 0.00658%, COC(=O)[C@@H]1C[C@@]2(O)[C@H](O)[C@H](O)[C@H](O)C[C@H]2N1Cc1ccc(C)s1 2.63%, Cc1cc(/C=N/Nc2ccc([N+](=O)[O-])cn2)c(C)n1-c1cccc(C(=O)O)c1 -14.7%, COc1ccccc1N(C)C(=O)c1cc(S(=O)(=O)N2CCc3ccccc32)cn1C 0.131%, COC(=O)Nc1ccc(S(=O)(=O)N2CCN(CCN3C(=O)C4C5C=CC(C5)C4C3=O)CC2)cc1 (stereo not drawn) -3.94%, Cc1ccc(OCC(=O)Nc2ccc(C(=O)O)cc2NC(=O)COc2ccc(C)c(C)c2)cc1C 2.29%, COC(=O)c1ccc2c(C(C)(C)O)c(C(C)(C)O)[nH]c2c1 0.923%, CN(C)S(=O)(=O)c1ccc(N2CCCC2)c(C(=O)Nc2ccc(Br)cc2F)c1 3.14%, CCN(C(=O)C1CCCN(c2nc(-c3ccc(OC)cc3)no2)C1)c1ccc(OC)cc1 (stereo not drawn) -3.3%, C[C@H](NC(=O)[C@@H]1Cc2ccccc2CN1C(=O)OC(C)(C)C)C(=O)NC1CCCC1 0.0958%, COC(C[C@H](O)CC(=O)[C@@H](C)OCc1ccccc1)OC -8.84%, CC(=O)Nc1ccccc1OC(C)C(=O)N1CCC(C)CC1 (stereo not drawn) 0.974%, COc1ccc(N(Cc2ccc(N(C)C)cc2)C(=O)c2ccc(S(C)(=O)=O)cc2)cc1 1.2%, COc1ccc(CCC(C)N2CCc3ccccc3C2)cc1 (stereo not drawn) 3.34%
